Test system: MS2 coat protein
Assay: apparent Kd, MS2 coat protein; higher = weaker binding; RNA-MaP array; FMN 200 µM where present
In short: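 The apparent Kd is reported as the median of filtered per-cluster binding-curve fits. To get these curves, designs transcribed by stalled E. coli RNA polymerase on Illumina sequencing-chip clusters were titrated with SNAP-549-labelled MS2 coat protein from 0.7 or 1.5 nM, doubling to 3 µM. Titrations were run without and then with constant ligand in 100 mM Tris-HCl pH 7.5, 80 mM KCl, 4 mM MgCl2, BSA, DTT, yeast tRNA and Tween-20, and green signal was normalised to red-channel RNA signal and control-cluster median Fmax.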

[1] = designed as: ON switch for flavin mononucleotide, no ligand
[2] = ligand present: flavin mononucleotide, designed as: ON switch for flavin mononucleotide
[3] = designed as: OFF switch for flavin mononucleotide, no ligand
[4] = ligand present: flavin mononucleotide, designed as: OFF switch for flavin mononucleotide

| Sequence | apparent Kd [1] | apparent Kd [2] | apparent Kd [3] | apparent Kd [4] |
| --- | --- | --- | --- | --- |
| GCGUUGAUGUAGAAGGUACAUGAAUAUAUUUAAUACCUCAAGUAACAUGAGGAUCACCCAUGUAGUAAGGAUAUACAUGAACGC | 88.6 nM | 56.1 nM |  |  |
| CAGGUAGACUGAGGAUAUACAAGACUUAGUCUAUCUAGGUCAUUAACCACAUGAGGAUCACCCAUGUAGAAGGCAGUCUGCCUG |  |  | 17.7 nM | 23.9 nM |
| UGGUACAUGGGAGGAUAUGGAGUGAAGACAUGAGGAUCACCCAUGUUAUAAAUGCCGAGAGGCAACUAGAAGGCCCAUGUACCU | 77.7 nM | 14.3 nM |  |  |
| GCCCUAAAGCGGGCCGACCAUACAUGAGGAUCACCCAUGUCGAGAAGGUGCUCACGGGUGGGUGGCAAGGAUAUCGGGUCGGAA | 65.6 nM | 32.6 nM |  |  |
| GGUACUCAAAGAGUACCAAUACGAACAUGAGGAUCACCCAUGUAGGAUAUGCUACUCAAAGAGUAGCAGAAGGACAUGUGUCUA |  |  | 29.6 nM | 160 nM |
| AUUGAGAUAGCGAUAUGAUCGAGAGAUCAUGUCGCUAAGUUUAGAAGGACAUGAGGAUCACCCAUGUAGGAUAUGGGAGUAGAA | 128 nM | 57.5 nM |  |  |
| AAGUAUAGAGGAUAUAGUGAGUACUACAUGAGGAUCACCCAUGUUCUUCAAAACGUAUUUCUAGAAGGCUGUUAAA |  |  | 45.3 nM | 86.7 nM |
| UGUCCAUAGCAGAAGGACAUGAAUAACCAUGAAAACAUGAGGAUCACCCAUGUAGGAUAUGCUAUGGACUAAGAGCGAAAGCUC |  |  | 15 nM | 175 nM |
| ACGAGUACAGGAUAUACAUGAGGAUCACCCAUGUGAGAAUUAAGUGGCGUACCACAAAGUAGAAGGGUACUCGA |  |  | 40.3 nM | 236 nM |
| CUCUGCCGGCAGGAUAUUAGGUUACGAUGACGUUGAGAAGGGCUGACAUGAGGAUCACCCAUGUAGGGCUCCAU |  |  | 18.8 nM | 24.5 nM |
| UAAUUUUUGACAGGAUAUCCAUGUACAUGAGGAUCACCCAUGUAAAAGGGUAGCCUCAUCGGGCAGGAGAAGGGUCGAUAGGCG |  |  | 249 nM | 134 nM |
| UGUCGGAGCAGAGGAUAUUACAUGAGGAUCACCCAUGUAUGAACCAAUAGCUGGAAACAGCACUGUAAGAAGGCUGCUCCGACA |  |  | 8.67 nM | 96.2 nM |
| GACAUACAUGAGGAUCACCCAUGUUCAGGCGGACAAGGAUAUGUGUGGAAACCAUACUAUACAGAAGGUGUCUGUC | 24.8 nM | 17.3 nM |  |  |
| GAUAGGACAGAGAAGGACAUAGCUAGAGAUACUAGCAUAAGAACUUCAACAUGAGGAUCACCCAUGUAGGAUAUCUGUCCUAUC |  |  | 6.88 nM | 8.76 nM |
| UCGUAUACACAAGGAUAUCGAUGGCUUGUAGAUCCUACAUGAGGAUCACCCAUGUUUUUAUAUUGUGAGAAGGUGUAGUGUCGU | 1320 nM | 1210 nM |  |  |
| AAUUUACAGCUAGGAUAUACAUGAGGAUCACCCAUGUAAUGAUCGGAUCUUAUGAUCGUAUCCGUGUAGAAGGAGCAAAUAAGA |  |  | 8.12 nM | 8.8 nM |
| UGUACUCAAAGAGUACCAAUACGAACAUGAGGAUCACCCAUGUAGGAUAUGCUACUCAAAGAGUAGCAGAAGGACAUGUGCCUA |  |  | 19 nM | 76.3 nM |
| UGCAGACGAGGAUAUGAUUAAUAAUACAUGAGGAUCACCCAUGUAAUACUGAUCUAUGGAUCAGAAGGCGUCUGCU |  |  | 17.3 nM | 14.6 nM |
| AAAAGACAUGAGGAUCACCCAUGUGAAAACAUACAAGGAUAUGUGUGGAAACCGUACUAUACAGAAGGUGUAUGUC | 34.8 nM | 20 nM |  |  |
| CUCUUGUGAGGAUAUCAGUAGUAAAAAAAUAAAAUUACUACUGAGAAGGCACAUGAGGAUCACCCAUGUGUCUU |  |  | 14 nM | 13.1 nM |
| AUCAGCUCGUCAGGAUAUGCAUCACUGCUUCGGCAGUGUGGUAAGAUCACAUGAGGAUCACCCAUGUAGAAGGGACGAGCUGAU |  |  | 9.83 nM | 69.4 nM |

From the EternaBench riboswitch data
